Molecules are shown by their SMILES. The source made the active and inactive calls. No cut-off for these calls is given here.

The results in this text go back to ChEMBL document CHEMBL2407048, “Novel synthetic acridine derivatives as potent DNA-binding and apoptosis-inducing antitumor agents” (Bioorg Med Chem, 2013).

Assay [1] concerns DNA. Description: Binding affinity to calf thymus DNA by fluorescence spectroscopic analysis. The class given is nucleic-acid assay. The conditions noted are these: Bos taurus. In short, it runs like this: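 Compound at 50 μM final in Tris–HCl buffer pH 7.0 (10 mM Tris, 10 mM NaCl), titrated with ct DNA at 0 to 6 μM final. Emission excited at 420 nm with a xenon arc lamp. Quenching constant Kq derived from a Stern–Volmer plot, F0/F = 1 + Kq[Q].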

The test system of assay [2] is HepG2. Kind of assay: Cytotoxicity against human HepG2 cells assessed as growth inhibition after 48 hrs by MTT assay. The settings on record: HepG2, 48 h. The format is functional, cell-based. In short, it runs like this: (§1)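 K562 (RPMI-1640) or HepG-2 (DMEM) cells in 10% FBS with penicillin/streptomycin at 37 °C, 5% CO₂. Seeded at 1.5×10^5 cells/mL and treated 48 h at various concentrations. MTT (5 mg/mL) added for 4 h, formazan dissolved in DMSO, absorbance read at 490 nm. IC50 reported.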
(Formazan colour is commonly taken as a measure of viable cells.)

Assay [3] relates to K562. Kind of assay: Cytotoxicity against human K562 cells assessed as growth inhibition after 48 hrs by MTT assay. The settings on record: K562, 48 h. The class given is functional, cell-based. A digest of the protocol: as §1
The target of assay [4] is T1, DNA topoisomerase 1 (Homo sapiens) (UniProt P11387).
T1 sequence (whole entry): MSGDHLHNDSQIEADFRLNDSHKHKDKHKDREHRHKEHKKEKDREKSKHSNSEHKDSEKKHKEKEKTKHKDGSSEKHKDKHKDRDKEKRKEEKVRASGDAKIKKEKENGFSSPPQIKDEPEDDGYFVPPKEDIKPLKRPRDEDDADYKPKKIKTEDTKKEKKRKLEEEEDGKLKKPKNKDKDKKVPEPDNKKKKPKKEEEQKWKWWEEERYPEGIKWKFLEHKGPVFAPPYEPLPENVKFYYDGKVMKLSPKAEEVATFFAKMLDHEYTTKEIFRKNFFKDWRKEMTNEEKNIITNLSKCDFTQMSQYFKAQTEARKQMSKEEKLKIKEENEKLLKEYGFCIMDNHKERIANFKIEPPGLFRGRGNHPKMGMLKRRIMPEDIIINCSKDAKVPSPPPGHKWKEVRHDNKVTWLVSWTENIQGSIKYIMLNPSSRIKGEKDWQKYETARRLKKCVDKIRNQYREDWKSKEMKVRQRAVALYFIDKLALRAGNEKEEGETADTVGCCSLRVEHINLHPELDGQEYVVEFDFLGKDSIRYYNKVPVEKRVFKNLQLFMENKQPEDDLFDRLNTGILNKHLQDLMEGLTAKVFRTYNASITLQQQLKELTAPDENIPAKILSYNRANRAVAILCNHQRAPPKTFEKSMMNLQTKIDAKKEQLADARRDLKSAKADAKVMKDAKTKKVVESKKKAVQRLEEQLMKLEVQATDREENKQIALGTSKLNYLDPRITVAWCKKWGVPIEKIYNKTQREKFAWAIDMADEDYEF
Kind of assay: Inhibition of human recombinant DNA topoisomerase-1 assessed as relaxation of pBR322 DNA at 25 uM after 30 mins by agarose gel electrophoresis.

For assay [5], the system named is K562. Description: Induction of apoptosis in human K562 cells assessed as decrease in BCL-XL level at 2.5 uM after 48 hrs by Western blot analysis. The format is functional, cell-based. A digest of the protocol: (§2)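 K562 cells in 6 cm dishes treated 48 h at several concentrations, then lysed on ice 0.5 h and spun at 20,000g. Protein measured by BCA, run on 15% SDS-PAGE and transferred to PVDF. Membrane blocked in 5% BSA/TBS with Na₃VO₄ and NaF, primary antibody 2 h at room temperature, chemiluminescent detection of cleaved caspase-3/7/9, BAX and BCL-XL.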
On the technique in general: In western blotting, separated proteins are transferred to a membrane and probed.

Assay [6] deals with K562. Kind of assay: Induction of apoptosis in human K562 cells assessed as increase in Bax level at 2.5 uM after 48 hrs by Western blot analysis. The format is functional, cell-based. In short, it runs like this: as §2
Assay [7] has as its system K562. Description: Induction of apoptosis in human K562 cells assessed as activation of caspase-9 after 48 hrs by Western blot analysis. The class given is functional, cell-based. In short, it runs like this: as §2
Assay [8] deals with K562. Kind of assay: Induction of apoptosis in human K562 cells assessed as caspase-7 cleavage at 2.5 uM after 48 hrs by Western blot analysis. The format is functional, cell-based. A digest of the protocol:
as §2

Assay [9] concerns K562. Kind of assay: Induction of apoptosis in human K562 cells assessed as caspase-3 cleavage at 2.5 uM after 48 hrs by Western blot analysis. The class given is functional, cell-based. In short, it runs like this: as §2
Assay [10] concerns K562. Kind of assay: Induction of apoptosis in human K562 cells after 48 hrs by annexin V-FITC/propidium iodide staining-based flow cytometric analysis. The class given is functional, cell-based. (A flow cytometer gives signals particle by particle.)
Assay [11] deals with K562. Kind of assay: Induction of apoptosis in human K562 cells assessed as early apoptotic cells at 2.5 uM after 48 hrs by annexin V-FITC/propidium iodide staining-based flow cytometric analysis (reference value: 2.1%). The class given is functional.
Assay [12] has as its system K562. Description: Induction of apoptosis in human K562 cells assessed as early apoptotic cells at 1 uM after 48 hrs by annexin V-FITC/propidium iodide staining-based flow cytometric analysis (reference value: 2.1%). The format is functional.
For assay [13], the system named is K562. Description: Induction of apoptosis in human K562 cells assessed as early apoptotic cells at 0.5 uM after 48 hrs by annexin V-FITC/propidium iodide staining-based flow cytometric analysis (reference value: 2.1%). The class given is functional.
Assay [14] concerns K562. Kind of assay: Induction of apoptosis in human K562 cells assessed as late apoptotic cells at 2.5 uM after 48 hrs by annexin V-FITC/propidium iodide staining-based flow cytometric analysis (reference value: 1.22%). The class given is functional.
Assay [15] has as its system K562. Description: Induction of apoptosis in human K562 cells assessed as late apoptotic cells at 1 uM after 48 hrs by annexin V-FITC/propidium iodide staining-based flow cytometric analysis (reference value: 1.22%). The format is functional.
The test system of assay [16] is K562. Description: Induction of apoptosis in human K562 cells assessed as late apoptotic cells at 0.5 uM after 48 hrs by annexin V-FITC/propidium iodide staining-based flow cytometric analysis (reference value: 1.22%). The format is functional.
Assay [17] relates to DNA. Description: Binding affinity to calf thymus DNA at 40 to 80 uM by CD spectra analysis. The class given is nucleic-acid assay. The settings on record: Bos taurus. A digest of the protocol: (§3)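 CD spectra of ct DNA (40 μM) with compound at 0, 40 or 80 μM, in 10 mM Tris/10 mM NaCl pH 7.0, at room temperature in a 0.1 cm quartz cell. Each spectrum is the average of three scans with the buffer scan subtracted.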

The subject of assay [18] is DNA. Description: Effect on calf thymus DNA conformation at 40 to 80 uM by CD spectra analysis. The class given is nucleic-acid assay. The conditions noted are these: Bos taurus. In short, it runs like this: as §3
Assay [19] concerns DNA. Kind of assay: Binding affinity to calf thymus DNA after 5 mins by UV-vis absorption spectroscopic analysis. The format is nucleic-acid assay. The conditions noted are these: Bos taurus. In short, it runs like this:
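ct DNA (purity A260:A280 1.86; concentration per mole phosphate from ε260 6600 M⁻¹ cm⁻¹) titrated into 50 μM compound in 10 mM Tris, 10 mM NaCl, pH 7.0. DNA 0–10 μM. Incubated 5 min, UV-vis absorption recorded in a 1.0 cm quartz cell. Kb taken as the slope-to-intercept ratio of [DNA]/(εa−εf) plotted against [DNA].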

As to `Clc1ccc2c(NCc3ccccc3)c3ccccc3nc2c1`, the Kq in assay [1] was 1.33 ×10⁴ /M. In addition, the IC50 – broadly, the midpoint of a concentration-inhibition curve – in assay [2] is 11.6 µM; in assay [3] it was 9.24 µM.
Take `Cc1cccc2c(NCc3ccccc3)c3ccccc3nc12`: the inhibition result in assay [4] is “Active”. Further, the Kq in assay [1] stood at 6.22 ×10⁴ /M. In addition, the IC50 in assay [2] stood at 3.64 µM; in assay [3], 4.86 µM.
In assay [1], `COc1cc(C)c2nc3cc(Cl)ccc3c(NCc3ccccc3)c2c1` registered a Kq of 1.11 ×10⁵ /M. In addition, the IC50 in assay [2] was 6.05 µM; in assay [3], 3.09 µM.
In assay [1], `COc1ccc2nc3cc(Cl)ccc3c(NCc3ccccc3)c2c1` yielded a Kq of 1.97 ×10⁵ /M. Also, the results for the 50% inhibitory concentration (IC50) in assay [2] and in assay [3] were 1.4 µM and 0.65 µM, respectively.
Consider `c1ccc(CNc2c3ccccc3nc3ccccc23)cc1`, for which, in assay [4], the inhibition result was “Active”. Further, in assay [1], the Kq stood at 3.71 ×10⁴ /M. In addition, the results for the concentration for half-maximal inhibition (IC50) in assay [2] and in assay [3] were 6.07 µM and 5.24 µM, respectively.
Regarding `c1ccc(COc2c3ccccc3nc3ccccc23)cc1`, the Kq in assay [1] was under 1 ×10⁴ /M. Also, the IC50 in assay [2] and in [3] was over 50 µM throughout.
`O=C(Nc1c2ccccc2nc2ccccc12)c1ccccc1` yielded a Kq in [1] of under 1 ×10⁴ /M. In addition, the half-maximal inhibitory concentration (IC50) in [2] and in assay [3] was over 50 µM each time.
In the case of `COc1ccc2nc3cc(Cl)ccc3c(NCCc3ccccc3)c2c1`, in assay [1], the Kq was determined as 1.19 ×10⁵ /M. In addition, the concentration for half-maximal inhibition (IC50) was found to be 2.19 µM in [2] and 0.65 µM in assay [3].
On to `COc1ccc2nc3ccccc3c(NCc3ccccc3)c2c1`, for which the result in [5], in [6], in [8], in [9] and in assay [17] was Active. For the same molecule, the Activity result is “Dose-dependent effect” in assay [7]; “Dose-dependent effect” in assay [10]; 40.44% in assay [11]; 37.09% in assay [12]; 7.23% in [13]; 32.71% in [14]. In addition, the Activity in assay [15] is listed as 18.42%; in assay [16], 2%. In addition, the inhibition result in assay [4] was “Active”. In addition, the result in assay [18] was inactive. In assay [19], the Kb turned out to be 1.42 ×10⁵ /M. Further, in assay [1], the Kq came out at 3.5 ×10⁵ /M. For the same molecule, the IC50 in assay [2] was 0.89 µM; in assay [3], 0.54 µM.
The molecule `COc1ccc2nc3cc(Cl)ccc3c(NCCCc3ccccc3)c2c1` gave a Kq in assay [1] of 1.05 ×10⁵ /M. Also, the IC50 in [2] was found to be 3.26 µM; in [3] it was 2.2 µM.
As for `COc1cc2c(c(OC)c1OC)-c1ccc(OC)c(=O)cc1[C@@H](NC(C)=O)CC2` [COLCHICINE], in assay [2], the IC50 is 1.8 µM.
Turning to `Cc1ccc(NC(=O)c2ccc(CN3CCN(C)CC3)cc2)cc1Nc1nccc(-c2cccnc2)n1` [IMATINIB], the IC50 in assay [3] is 0.47 µM.
